Assay outcomes as filed in PubChem BioAssay.
FGF22 binding: binders of human FGF22 protein, primary screen, FGF22 synaptogenesis inhibitor project, biophysical, thermal shift, single point; Fibroblast growth factor 22 (Homo sapiens), Q9HCT0; AID 651658, 2012; 340,000 compounds, 1.5% hits; activity (Tm shift, normalised), % at 9.99 µM; recombinant FGF22 thermal shift, SYPRO orange fluorescence; percent of sucrose octasulfate shift, DMSO zero;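 active = mean Tm shift, scaled 0 neutral to 100 positive control, at about 1.3% or above, every replicate too, limit read from the data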
MT1-MMP act inh: blockers of MT1-MMP proenzyme processing, primary screen, HT1080 RFP-PRO-GFP cells, GFP/RFP fluorescence | AID 651647, 2012 | 360,000 compounds, 0.061% hits | Matrix metalloproteinase-14 (Homo sapiens), P50281 | GFP/RFP ratio change, % at 20 µM | GFP/RFP ratio fluorescence, overnight; percent of plate control window, DMSO zero;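 active = GFP/RFP ratio change of at least 30% with cell ATP level not reduced by more than half and red fluorescence within 50% of control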
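system = RFP-PRO-GFP reporter HT1080 cells | dosing = 20 µM single dose, 1% DMSO | timing = overnight cell settling, then overnight compound exposure, 37 °C, 5% CO2 | read-out basis = GFP/RFP fluorescence ratio | controls = DMSO and RFP-L50D-GFP cell wells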
VLA-4 inh: inhibition in human VLA-4 binding assay, primary screen, VLA-4 allosteric modulator project, MLPCN library, flow cytometry, VLA-4 expressing cells | Integrin alpha-4 (Homo sapiens), P13612 | ligand binding flow cytometry | inhibition, % (about 7 µM as worked out from the volumes in the protocol) | 330,000 compounds, 0.2% hits; in the data active = inhibition above about 50%
Target sequence (P13612 whole entry, looked up): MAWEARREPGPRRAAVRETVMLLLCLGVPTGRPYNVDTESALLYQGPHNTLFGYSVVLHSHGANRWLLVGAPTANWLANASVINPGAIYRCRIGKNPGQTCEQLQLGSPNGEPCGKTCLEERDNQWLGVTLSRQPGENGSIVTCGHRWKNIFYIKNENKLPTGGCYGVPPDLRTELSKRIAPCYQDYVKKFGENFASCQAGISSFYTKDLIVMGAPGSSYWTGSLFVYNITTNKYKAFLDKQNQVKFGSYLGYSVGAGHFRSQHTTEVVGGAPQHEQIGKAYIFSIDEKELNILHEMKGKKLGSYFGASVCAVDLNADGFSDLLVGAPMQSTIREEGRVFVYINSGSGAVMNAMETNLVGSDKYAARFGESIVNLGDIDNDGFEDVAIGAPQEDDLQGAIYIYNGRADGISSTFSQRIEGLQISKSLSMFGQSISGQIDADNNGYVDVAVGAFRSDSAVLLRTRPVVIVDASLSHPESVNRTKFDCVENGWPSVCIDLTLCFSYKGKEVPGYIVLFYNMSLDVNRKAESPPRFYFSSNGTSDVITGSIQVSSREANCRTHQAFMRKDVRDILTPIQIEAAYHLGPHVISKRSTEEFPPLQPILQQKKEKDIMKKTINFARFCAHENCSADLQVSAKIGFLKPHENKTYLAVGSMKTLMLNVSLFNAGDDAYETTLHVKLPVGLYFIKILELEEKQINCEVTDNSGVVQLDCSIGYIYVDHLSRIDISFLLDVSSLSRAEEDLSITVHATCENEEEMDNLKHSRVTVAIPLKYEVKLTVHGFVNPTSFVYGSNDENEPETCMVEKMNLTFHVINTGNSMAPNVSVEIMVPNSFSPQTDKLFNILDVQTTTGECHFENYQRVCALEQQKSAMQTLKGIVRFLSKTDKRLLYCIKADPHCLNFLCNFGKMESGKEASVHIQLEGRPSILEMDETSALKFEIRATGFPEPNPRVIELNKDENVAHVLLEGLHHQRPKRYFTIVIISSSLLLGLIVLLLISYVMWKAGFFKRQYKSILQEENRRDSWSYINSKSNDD
ABCB6 inh 2: ABCB6 transporter inhibitors, primary screen, K562-ABCB6 cells, flow cytometry, MLPCN library; K562-ABCB6 porphyrin accumulation, 1 h; active compounds read low; fluorescence ratio to DMSO, % at 10 µM; AID 602162, 2011; 360,000 compounds, 0.19% hits; ATP-binding cassette sub-family B member 6 (Homo sapiens), Q9NP58;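 active = fluorescence ratio to DMSO below 75%, the collection mean minus 3 SD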;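 note: signal is porphyrin accumulated inside mitochondria; 100% equals median channel fluorescence of DMSO control wells; lower ratio means ABCB6 inhibition with less porphyrin fluorescence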
Granule exo inh: LAMP-1 surface exposure blockers, TALL-104 cells – cell-based, flow cytometry, MLPCN library, primary screen; TALL-104 LAMP-1 surface exposure; cells stimulated with thapsigargin and PMA; inhibition, % at 10 µM; 360,000 compounds, 0.66% hits; AID 651702, 2012;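 active = inhibition above about 55%, limit read from the data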
DAGLB inhibitor: DAGLB lipase inhibitors, primary screen, biochemical, fluorescence, HTS | HEK293T DAGLB membrane lysate, EnzChek fluorogenic substrate | AID 504411, 2011 | Diacylglycerol lipase-beta (Homo sapiens), Q8NCG7 | inhibition, % at 5.17 µM | 340,000 compounds, 0.059% hits; in the data active = inhibition above about 34%;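 note: 0% = enzyme with vehicle and 100% = wells lacking enzyme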
Exocytosis CP01: inhibitors of lytic granule exocytosis, confirmation, TALL-104 cells, flow cytometry, Cherry Pick01; shares compounds with Granule exo inh; LAMP-1 externalization; stimulated with PMA plus thapsigargin; inhibition, % at 10 µM; 1,500 compounds, 11% hits; in the data active = inhibition above about 60%;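 note: 0% = stimulated vehicle wells and 100% = unstimulated wells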
Numbers without * were called inactive. This is a sample that favours compounds with a hit; in the whole collection about 2% have one here.

Screening O=C1/C(=C\c2ccncc2)N2CCC1CC2 returned FGF22 binding 0, MT1-MMP act inh -5, VLA-4 inh -37, ABCB6 inh 2 102 and Granule exo inh 0.
Screening O=c1c2ccccc2nc(-c2ccccc2)n1-c1ccccc1 returned FGF22 binding 0, MT1-MMP act inh 0, VLA-4 inh -3, ABCB6 inh 2 100, Granule exo inh 3 and DAGLB inhibitor -1.
Cc1cccc(NP(=O)(Oc2ccccc2)Oc2ccccc2)c1C was read as FGF22 binding 0, MT1-MMP act inh -1, VLA-4 inh -12, ABCB6 inh 2 100, Granule exo inh 58*, DAGLB inhibitor -4 and Exocytosis CP01 -11.
`CC(Cc1ccccc1)NCC(=O)Nc1cc(N(C)C)nc2ccccc12` (stereo not given) gave FGF22 binding 0, MT1-MMP act inh 20, VLA-4 inh 0, ABCB6 inh 2 91, Granule exo inh 62* and Exocytosis CP01 -14.
`CCOC(=O)[C@]12Cc3c(cc(OC)c(OC)c3OC)[C@H]1N(C1CCCCC1)C(=O)c1ccccc12` gave FGF22 binding 0, MT1-MMP act inh -24, ABCB6 inh 2 91, Granule exo inh 63* and Exocytosis CP01 6.
For CCOC(=O)[C@]12Cc3cc(C)ccc3[C@H]1N(C1CCCCC1)C(=O)c1ccccc12 the results were FGF22 binding 0, MT1-MMP act inh -32, ABCB6 inh 2 95, Granule exo inh 60* and Exocytosis CP01 9.
Screening O=C1CNC[C@H]2[C@H](c3ccc(Br)cc3)[C@@H](CO)N12 returned FGF22 binding 0.
Screening CCOc1ccc(NC(=O)c2c(O)[nH]c(=O)[nH]c2=O)cc1 returned FGF22 binding 0, MT1-MMP act inh 3, ABCB6 inh 2 98, Granule exo inh 0 and DAGLB inhibitor 2.
`CCOC(=O)[C@]12Cc3ccc(C)cc3[C@H]1N(C1CCCCC1)C(=O)c1cc(OC)ccc12` gave FGF22 binding 0, MT1-MMP act inh -32, ABCB6 inh 2 95, Granule exo inh 84* and Exocytosis CP01 23.
CCOC(=O)[C@]12Cc3cc(Cl)ccc3[C@H]1N(Cc1ccccc1)C(=O)c1ccccc12 was read as FGF22 binding 0, MT1-MMP act inh -9, ABCB6 inh 2 95, Granule exo inh 87*, DAGLB inhibitor -9 and Exocytosis CP01 -3.
`COC(=O)C1=C(c2ccc(C(C)=O)cc2)C[C@@H]2CC[C@H]1N2C(=O)NC1CCCCC1` gave FGF22 binding 0, MT1-MMP act inh 3, VLA-4 inh 13, ABCB6 inh 2 99, Granule exo inh 65*, DAGLB inhibitor -3 and Exocytosis CP01 -13.
`CCOC(=O)[C@]12Cc3cc(N(C)C)ccc3[C@H]1N(Cc1ccccc1)C(=O)c1ccccc12` gave FGF22 binding 0, MT1-MMP act inh -12, ABCB6 inh 2 98, Granule exo inh -4 and DAGLB inhibitor -2.
Screening CC=Cc1ccc2n(c1=O)C[C@@H]1[C@@H](CO)[C@H](C(=O)OC)[C@H]2N1S(=O)(=O)c1cccc(C)c1 (mixture of isomers) returned FGF22 binding 0.
For O=C1/C(=C\c2ccc(Cl)cc2Cl)N2CCC1CC2 the results were FGF22 binding 0, MT1-MMP act inh -3, VLA-4 inh 9, ABCB6 inh 2 89, Granule exo inh 65* and Exocytosis CP01 -12.
